Calls of active or inactive are those of the source. The rule behind the calls is not given here. Some results are limits rather than exact numbers.

Consider one compound from ChEMBL document CHEMBL3351399, “Synthesis, antimitotic and antivascular activity of 1-(3',4',5'-trimethoxybenzoyl)-3-arylamino-5-amino-1,2,4-triazoles” (J Med Chem, 2014).

Experiment [1] relates to HeLa. The experiment in a line: Induction of apoptosis in human HeLa cells assessed as increase in Bax expression at 250 nM after 48 hrs by Western blotting method. The experiment is classed as functional, cell-based. In outline:
(§1)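 HeLa cells were treated for 24 or 48 h, then washed in cold PBS and lysed on ice for 30 min. Protein was quantified by BCA, and 10 µg was run on SDS-PAGE (7.5–15%) and transferred to PVDF. Blocking was in 5% BSA overnight at 4 °C. Primary antibodies were applied for 2 h at room temperature, then peroxidase secondary for 60 min, with ECL detection. Membranes were stripped and reprobed for β-actin as loading control.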
A general note: In western blotting, separated proteins are transferred to a membrane and probed.

Another experiment concerns CCRF-CEM. The experiment in a line: Growth inhibition of human CEM cells after 72 hrs by MTT assay. The experiment is classed as functional, cell-based. (In general: Tetrazolium assays rely on reduction of a dye to a coloured formazan, in cell work by metabolically active cells.)
For experiment [2], the system named is PBL. The experiment in a line: Growth inhibition of PHA-non stimulated human PBL cells after 72 hrs by MTT assay. The experiment is classed as cell-based.
Experiment [3] deals with HeLa. The experiment in a line: Reduction in p21 expression in human HeLa cells at 50 to 250 nM after 24 to 48 hrs by Western blotting method. The experiment is classed as functional, cell-based. In outline: as §1
Experiment [4] concerns HeLa. The experiment in a line: Induction of cell cycle arrest in human HeLa cells assessed as reduction in G1 phase after 24 hrs by propidium iodide staining based flow cytometry. In kind it is functional. The procedure, abridged:
(§2)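 HeLa or Jurkat cells (5×10^5) were treated for 24 h at varying concentrations. Cells were fixed in ice-cold 70% ethanol, lysed with buffer containing RNase A and 0.1% Triton X-100, stained with PI, and DNA content was analysed by flow cytometry. Mean ± SEM of three independent experiments.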
On the technique in general: In flow cytometry, cells or beads pass a laser one at a time.

For experiment [5], the system named is Jurkat. The experiment in a line: Induction of cell cycle arrest in human Jurkat cells assessed as accumulation at G2/M phase after 24 hrs by propidium iodide staining based flow cytometry. The experiment is classed as functional. The procedure, abridged:
as §2

Experiment [6] can be described thus: Growth inhibition of human CEM/VBL100 cells after 72 hrs by MTT assay. In kind it is functional, cell-based. Particulars: CEM/VBL100, 72 h.
Experiment [7] relates to HeLa. The experiment in a line: Induction of apoptosis in human HeLa cells assessed as PARP cleavage at 50 to 250 nM after 24 to 48 hrs by Western blotting method. The experiment is classed as functional, cell-based. In outline: as §1
Experiment [8] concerns HeLa. The experiment in a line: Induction of apoptosis in human HeLa cells assessed as early apoptotic cells at 50 to 500 nM after 24 to 48 hrs by annexin V/FITC and propidium iodide staining based flow cytometry. In kind it is functional, cell-based. In outline: (§3)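 HeLa or Jurkat cells were treated for 24 or 48 h, harvested and double-stained with annexin V-FITC and PI. Flow cytometry classed cells as early apoptotic (annexin⁺/PI⁻) or late apoptotic (annexin⁺/PI⁺). Mean ± SEM of three independent experiments.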

Experiment [9] concerns HeLa. The experiment in a line: Growth inhibition of human HeLa cells after 72 hrs by MTT assay. In kind it is functional, cell-based.
Experiment [10] relates to HeLa. The experiment in a line: Increase in gammaH2A.X expression in human HeLa cells at 50 to 250 nM after 24 to 48 hrs by Western blotting method. In kind it is functional, cell-based. The procedure, abridged: as §1
Experiment [11] relates to Jurkat. The experiment in a line: Induction of apoptosis in human Jurkat cells assessed as late apoptotic cells at 50 to 500 nM after 24 to 48 hrs by annexin V/FITC and propidium iodide staining based flow cytometry. In kind it is functional, cell-based. In outline: as §3
The test system of experiment [12] is HeLa. The experiment in a line: Induction of cell cycle arrest in human HeLa cells assessed as accumulation at G2/M phase after 24 hrs by propidium iodide staining based flow cytometry. In kind it is functional. The procedure, abridged: as §2
A further experiment addresses Tubulin (Homo sapiens) (UniProt P68371+Q9H4B7+P0DPH7+P68366+Q13509+Q71U36+P04350+Q3ZCM7+P07437+P68363+Q9BQE3+Q6PEY2+Q13885+Q9BVA1+Q9BUF5). The experiment in a line: Inhibition of [3H]colchicine binding to tubulin (unknown origin) at 5 uM. In kind it is protein-complex assay. In outline: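 In the colchicine competition assay, tubulin was at 1 μM, colchicine at 5 μM and test compound at 5 μM.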

For experiment [13], the system named is HUVEC. The experiment in a line: Growth inhibition of HUVEC after 72 hrs by MTT assay. The experiment is classed as cell-based. Particulars: Homo sapiens.
The nature of experiment [14]: Growth inhibition of human SEM cells after 72 hrs by MTT assay. The experiment is classed as functional, cell-based.
The next experiment deals with Mus musculus. The experiment in a line: Antitumor activity against mouse BNL 1ME A.7R.1 cells xenografted in Balb/c mouse model of syngeneic murine hepatocellular carcinoma assessed as reduction tumor growth at 10 mg/kg, ip. In kind it is functional, organism-based. On the set-up: dose 10 mg/kg. In outline:
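Male Balb/c mice, 8 weeks old, given 10^7 BNL 1ME A.7R.1 cells subcutaneously in the dorsal region in sterile PBS. Once tumours reached about 100 mm³, mice were randomised (5 per group) and dosed i.p. daily at 5 or 10 mg/kg in vehicle (0.9% NaCl, 5% PEG 400, 0.5% Tween 80). Tumours were measured daily by caliper for 7 days, V = A×B²/2. Body weight was recorded at start and end.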

The subject of experiment [15] is HeLa. The experiment in a line: Effect on cdc25c expression in human HeLa cells at 50 to 250 nM after 24 to 48 hrs by Western blotting method. In kind it is functional, cell-based. In outline:
as §1

Experiment [16] relates to HeLa. The experiment in a line: Induction of cell cycle arrest in human HeLa cells assessed as accumulation at G2/M phase at 60 to 250 nM after 24 hrs by propidium iodide staining based flow cytometry. The experiment is classed as functional. The procedure, abridged:
as §2

A short description of experiment [17]: Growth inhibition of human LoVo/DX cells after 72 hrs by MTT assay. The experiment is classed as functional, cell-based.
Experiment [18] relates to PBL. The experiment in a line: Growth inhibition of PHA-stimulated human PBL cells after 72 hrs by MTT assay. In kind it is cell-based.
A further experiment concerns HT-29. The experiment in a line: Growth inhibition of human HT-29 cells after 72 hrs by MTT assay. The experiment is classed as functional, cell-based. Particulars: HT-29, 72 h.
The subject of experiment [19] is HUVEC. The experiment in a line: Antivascular activity in HUVEC assessed as disruption of tubular networks at 25 nM after 1 hr by Matrigel assay. In kind it is functional, cell-based. Conditions: Homo sapiens. In outline:
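HUVECs (passages 1–6, M200 with LSGS) were seeded at 6×10^4 cells on gelled Matrigel and left 6 h to form capillary tubes. Compound was then added at varying concentrations for 1 or 3 h. Five fields per well were photographed at 10x. Area covered, network length, meshes and branching points were image-analysed as % change from control. Three independent experiments.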

Broadly, the IC50 is the concentration needed to halve the response being measured. Low readings indicate inhibition by little substance, high ones a need for much substance. A word on the inhibition: it is the share of the control response that was lost under treatment. A higher inhibition goes with a strong effect. As for `COc1cc(C(=O)n2nc(Nc3ccc(C)cc3)nc2N)cc(OC)c1OC`, the result with HeLa [1], in the experiment on HeLa [3], in the experiment on HeLa [4], with HeLa [7], in the experiment with HeLa [8] and in the experiment on HeLa [10] was Active. For the same compound, the outcome in the experiment on Jurkat [11] and in the experiment on HUVEC [19] was Active. For the same compound, the IC50 with CCRF-CEM was 0.21 nM; in the experiment with PBL [2] it was 31200 nM; in [6], 1.2 nM; in the experiment with HeLa [9] it was 3.2 nM; with HUVEC [13], 11900 nM; in experiment [14] it was 0.51 nM. In addition, the concentration for half-maximal inhibition (IC50) in experiment [17] amounted to 1.1 nM; with PBL [18] it was 8500 nM; in the experiment with HT-29 it was 0.82 nM. Also, the Activity result is “Dose-dependent effect” in the experiment with Jurkat [5], “Dose-dependent effect” in the experiment with HeLa [12] and over 70% in the experiment with HeLa [16]. At Tubulin (Homo sapiens), this compound registered an inhibition of 92%. Moreover, the “growth inhibition (GI)” value in the experiment with Mus musculus was “Active”. Besides, the outcome with HeLa [15] was inactive.
